Kir21 block = inhibitors of mouse Kir2.1 inward-rectifier potassium channel | HEK293-Kir2.1, FluxOR thallium flux fluorescence; stronger effect = lower value | B-score at 10 µM | AID 1672, 2009 | actives 0.85% (n = 310,000) | Inward rectifier potassium channel 2 (Mus musculus), P35561;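 active means fluorescence ratio B-score at or below minus 3 SD of library scores, with starting-brightness B-score within 2 SD, cut at about -4.2 in these data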;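 further: channel flux triggered by added potassium and thallium sulfate stimulus; B-score of peak minus minimum fluorescence over baseline after thallium stimulus; more negative B-score means stronger Kir2.1 block with less thallium influx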
Target sequence (P35561 whole entry, looked up): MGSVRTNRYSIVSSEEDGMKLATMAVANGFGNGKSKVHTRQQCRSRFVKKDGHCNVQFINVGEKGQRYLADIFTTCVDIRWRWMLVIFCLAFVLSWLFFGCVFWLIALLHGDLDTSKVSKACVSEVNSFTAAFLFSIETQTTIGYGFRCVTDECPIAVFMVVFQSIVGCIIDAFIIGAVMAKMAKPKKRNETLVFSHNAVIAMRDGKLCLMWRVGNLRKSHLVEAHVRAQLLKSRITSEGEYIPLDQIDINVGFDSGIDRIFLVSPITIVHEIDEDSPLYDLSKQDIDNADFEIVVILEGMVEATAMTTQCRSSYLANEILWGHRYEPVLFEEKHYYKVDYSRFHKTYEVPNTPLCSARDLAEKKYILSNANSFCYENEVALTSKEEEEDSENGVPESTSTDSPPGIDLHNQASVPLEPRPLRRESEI
KCNK3 block = human KCNK3 channel inhibitors, primary screen, CHO cells, FluxOR thallium flux, B-score | AID 602410, 2012 | Potassium channel subfamily K member 3 (Homo sapiens), O14649 | actives 0.84% (n = 340,000) | FluxOR fluorescence; stronger effect = lower value | B-score at 10 µM;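 active means B-score under library mean minus 4 SD, starting fluorescence ratio at most library mean plus 5 SD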;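 further: more negative B-score means stronger inhibition of thallium flux through KCNK3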
KCNK9 inh = KCNK9 potassium channel inhibitors, primary screen, HEK293 cells, thallium flux | actives 1.2% (n = 310,000) | Potassium channel subfamily K member 9 (Homo sapiens), Q9NPC2 | B-score at 10 µM | FluxOR thallium flux fluorescence; stronger effect = lower value;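 active means ratio B-score over 3 SD below the library mean, with starting fluorescence within 5 SD of its mean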;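 further: negative B-score means less thallium flux so channel inhibition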
KCNQ1 pot = potentiators or activators of KCNQ1 channel, primary screen, cell-based, thallium flux, high-throughput | Potassium voltage-gated channel subfamily KQT member 1 (Homo sapiens), P51787 | CHO-K1 KCNQ1, thallium flux FluxOR fluorescence; stronger effect = higher value | actives 0.35% (n = 310,000) | B-score at 10 µM;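 active means fluorescence ratio B-score, a plate-corrected score, at least three library SD, with initial intensity B-score within 5 SD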
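System: CHO-K1 cells stably expressing KCNQ1 / Medium: assay buffer for compound exposure, DMSO matched across wells / Reagent: thallium- and potassium-containing depolarizing buffer / Compound: one concentration, matched DMSO / Incubation: 20 min compound pretreatment at room temperature / Measured by: kinetic FluxOR fluorescence, 10 s baseline plus 110 s post-stimulus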
KCNQ1 inh = inhibitors of human KCNQ1 channel, primary screen, cell-based, thallium flux, high-throughput. AID 2642, 2010. B-score at 10 µM. Potassium voltage-gated channel subfamily KQT member 1 (Homo sapiens), P51787. actives 1.3% (n = 310,000). CHO-K1 KCNQ1, FluxOR thallium flux fluorescence; stronger effect = higher value;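 active means compounds whose thallium flux B-score, printed positive for inhibition, exceeds three library SD while starting fluorescence stays within three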;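 further: channel opened by potassium depolarization with thallium stimulus after 20 min compound exposure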
hERG rescue = hERG rescue from dofetilide block, primary screen, cell-based, CHO-hERG, FluxOR thallium flux, dofetilide IC70; activation (rescue from dofetilide block), less the hit threshold, % at 10 µM; dofetilide IC70 present; actives 0.51% (n = 310,000);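 active means activation above the mean of controls blocked by dofetilide plus 5 SD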;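 further: thallium influx through hERG after potassium depolarization seen as dye fluorescence rise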
KCNK9 block conf = KCNK9 potassium channel inhibitors, confirmation, HEK293 cells, thallium flux, duplicate; AID 492992, 2010; actives 43% (n = 4,900); inhibition, % at 10 µM; shares compounds with KCNK9 inh; FluxOR thallium flux fluorescence;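 active means thallium signal inhibited by more than 5 SD of the compound-free buffer control wells, on both duplicate plates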
Kir2-1 spec = mouse Kir2.1 channel inhibition, confirmation, selectivity assay for KCNK9 modulator project, cell-based, HEK293, thallium flux. inhibition, % at 10 µM. shares compounds with KCNK9 inh. actives 4% (n = 4,900). Kir2.1 cells, FluxOR thallium flux fluorescence. AID 492993, 2010;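 active means thallium signal drop more than 5 SD beyond the mean of the no-compound control wells, seen in both duplicate plates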;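 further: signal is fluorescence rise after thallium addition divided by baseline fluorescence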
HEK293 Tl ctr = thallium flux in non-induced HEK293 cells, confirmation, counter-screen for KCNK9 inhibitor project, cell-based, second counter screen, non-induced KCNK9-HEK293; inhibition, % at 10 µM; actives 40% (n = 4,900); shares compounds with KCNK9 inh; FluxOR thallium flux; AID 492997, 2010;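 active means thallium signal drop beyond 5 SD of the untreated control mean, on both duplicate plates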
Numbers stand for hits; i = inactive; nt = no result shown. In the library only some 3.8% were active in any assay of this set; here they are far more common.

SMILES	Kir21 block	KCNK3 block	KCNK9 inh	KCNQ1 pot	KCNQ1 inh	hERG rescue	KCNK9 block conf	Kir2-1 spec	HEK293 Tl ctr
Cc1ccc(C(=O)N/N=C2\SCC(=O)N2c2cc(C)ccc2C)cc1	i	i	i	i	i	i	i	i	i
CCOC(=O)C1=C(CSc2nc(-c3ccccc3)ccc2C#N)OC(N)=C(C#N)C1c1ccccc1 (centres undefined)	i	i	-13	i	i	i	47%	i	38%
O=C(c1ccc(-c2cccc(C(F)(F)F)c2)o1)N1CCN(c2ccccc2O)CC1	i	i	-8.5	i	i	i	50%	i	i
Cc1ccc(/C=N/n2cnc3sc(C)c(C)c3c2=O)o1	i	i	i	i	i	i	i	i	i
O=C(Nc1ccccc1)OC1CCCCc2cccnc21 (centres undefined)	i	i	i	i	i	i	i	i	28.5%
CCCNC(=O)OC[C@H]1O[C@H](CCO/N=C/[C@@H](OC)[C@H](C)/C=C/CC(=O)OC)C=C[C@@H]1Oc1ccc(OC)cc1	i	nt	i	i	i	i	i	i	i
Cc1ccc(NC(=O)CCCNC(=O)c2ccc(Cl)cc2)c(O)c1	i	i	i	i	i	i	nt	nt	nt
COc1ccc(C(=O)NNC(=O)CN2CCC(n3nnc4cc(F)ccc43)CC2)cc1	i	i	i	i	i	i	nt	nt	nt
COc1cccc(-c2nc(SC)nc3sc(C(=O)NC(C)(C)C)c(N)c23)c1	i	i	i	i	i	i	nt	nt	nt
Cn1ncc([N+](=O)[O-])c1C(=O)N/N=C/c1ccc(F)cc1	i	i	i	i	i	i	nt	nt	nt
COc1ccc(S(N)(=O)=O)cc1C(=O)OCCCOc1ccc(F)cc1	i	i	i	i	i	i	nt	nt	nt
CNc1nc(SCc2ccccc2Cl)nc2c1CCCC2	i	i	-11	i	i	i	28%	i	38%
O=C(Nc1cccc(-n2cnnn2)c1)c1cnccc1Cl	i	i	i	i	i	i	nt	nt	nt
CCc1ccc(C(=O)N2CCC(c3nc4ccccc4s3)CC2)cc1	i	i	i	i	i	i	i	i	i
Cc1nnc(NC(=O)CSc2nnc3ncccn23)s1	i	i	i	i	i	i	nt	nt	nt
C#CCOc1ccc(Cl)cc1/C=N/O	i	i	i	i	i	i	nt	nt	nt
Cc1ccc(/C(=N\O)c2oc3c(C)c4oc(=O)cc(C)c4cc3c2C)cc1	i	i	-9.32	i	8	i	28.0%	i	44.5%
Cc1cc(=O)[nH]c(-n2ncc(C#N)c2N)n1	i	i	i	i	i	i	nt	nt	nt
CC(C)(C)C1CCc2c(sc3c2C(=O)NC(c2ccco2)N3)C1 (centres undefined)	i	i	i	i	i	i	i	i	i
Oc1ccc(N=Nc2ccc3c(c2)OCCO3)c2cccnc12	i	i	i	55	i	i	i	i	i
Cc1ccc(C)c(OCC(=O)N(Cc2nnc(-c3ccccc3Cl)o2)C2CC2)c1	i	i	i	i	i	i	i	i	i
COc1ccccc1-c1cc(C(F)(F)F)nc(S(C)(=O)=O)n1	i	i	i	i	i	i	nt	nt	nt
CCOc1ccc(C(=O)COC(=O)c2c(-c3ccccc3)noc2C)cc1	i	i	i	i	i	i	nt	nt	nt
CCN1/C(=C/c2sc(-c3ccccc3C)c[n+]2C)Sc2ccccc21	-7.61	-10.2	-13.1	i	11	i	69.0%	64.0%	27.5%
Cc1csc(SCC(=O)NCc2ccccc2)n1	i	i	i	i	i	i	nt	nt	nt
SMILES	Kir21 block	KCNK3 block	KCNK9 inh	KCNQ1 pot	KCNQ1 inh	hERG rescue	KCNK9 block conf	Kir2-1 spec	HEK293 Tl ctr
O=C(Cc1coc2cc3c(cc12)CCC3)NC1CCCCCCC1	i	i	i	i	i	i	nt	nt	nt
O=C(Nc1ccccc1C(=O)NCCc1ccc(O)cc1)c1ccco1	i	i	i	i	i	i	nt	nt	nt
CC(C)C[C@H](NC(=O)c1nc[nH]c1C(=O)NCC(=O)OCc1ccccc1)C(=O)OCc1ccccc1	i	i	i	i	i	i	i	i	i
Cc1oc(=O)c(NC(=O)c2cccc(Cl)c2)cc1C(=O)c1ccccc1	i	i	i	i	i	i	i	i	i
Cc1ccc(C)c(S(=O)(=O)N2CCN(C(=O)C3CCN(c4ncnc5sc(C)c(C)c45)CC3)CC2)c1	i	i	i	i	i	i	nt	nt	nt
N#CCC(=O)Nc1ccc(C(=O)OC(C(=O)Nc2cc(C(F)(F)F)ccc2Cl)c2ccccc2)cc1 (centres undefined)	i	i	i	i	i	i	nt	nt	nt
O=C(CSc1nncs1)Nc1ccc(S(=O)(=O)N2CCCC2)cc1	i	i	i	i	i	i	nt	nt	nt
COc1ccc(OC)c(Nc2ncnc3sc(-c4ccccc4)cc23)c1	i	i	-10.9	i	i	i	i	i	31.5%
CCC1Oc2ccc(C)cc2N(CC(=O)N(Cc2ccc(C)o2)C2CCCC2)C1=O (centres undefined)	i	i	i	i	i	i	i	i	34%
Cn1nc(C(F)(F)F)c(/C=N/OC(=O)c2ccccc2Cl)c1SCc1ccccc1Cl	i	i	-10	i	i	i	44%	i	36%
COC(=O)COc1cc(OCC(=O)OC)c2c(-c3ccccc3)cc(=O)oc2c1	i	i	i	i	i	i	nt	nt	nt
COc1ccc(O)c(CN2CCC(n3nccc3NC(=O)c3ccccc3Cl)CC2)c1	i	i	i	i	i	i	nt	nt	nt
O=C(Nc1ccccc1OC(F)F)c1ccc(S(=O)(=O)N2CCCC2)cc1	nt	i	nt	nt	nt	nt	nt	nt	nt
COc1cc(/C=C/C(=O)c2ccc(NS(=O)(=O)c3ccc(C)cc3)cc2)ccc1OC(F)F	i	i	i	i	i	i	i	i	i

Screens deposited in PubChem BioAssay by Johns Hopkins Ion Channel Center.
